Laboratory results: ChEMBL document CHEMBL2176880 (J Med Chem, 2012)
Active and inactive are the calls of the source.

What was measured:
[1] = Clearance in dog rat at 1 mg/kg, iv or […], po; type: ADME, organism-based, Canis lupus familiaris; settings: in vivo
Cytochrome P450 2D6 = Cytochrome P450 2D6 (Homo sapiens, UniProt P10635); test: Inhibition of CYP2D6; type: ADME
[2] = Oral bioavailability in dog rat at […]; type: ADME, organism-based, Canis lupus familiaris; settings: in vivo
Mus musculus [3] = test: Antipsychotic activity in subcutaneously dosed NMRI mouse assessed as efficacy free concentration causing reversal of PCP-induced hyperlocomotion; type: functional
TK6 [4] = test: Genotoxicity in human TK6 cells in presence of rat liver S9 fraction up to 150 ug/ml; type: toxicity, cell-based
Method in brief: (§1)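 In vitro micronucleus test in human lymphoblastoid TK6 cells, with or without metabolic activation by rat liver S9, tested up to 150 μg/mL.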

[5] = Oral bioavailability in Sprague-Dawley rat at 10 mg/kg; type: ADME, organism-based; settings: in vivo
[6] = Dissociation constant, pKa of the compound; type: physicochemical
[7] = Tmax in dog rat at 1 mg/kg, iv or […], po; type: ADME, organism-based, Canis lupus familiaris; settings: in vivo
Cytochrome P450 2C19 = Cytochrome P450 2C19 (Homo sapiens, UniProt P33261); test: Inhibition of CYP2C19; type: ADME
Sequence of Cytochrome P450 2C19 (P33261 whole entry): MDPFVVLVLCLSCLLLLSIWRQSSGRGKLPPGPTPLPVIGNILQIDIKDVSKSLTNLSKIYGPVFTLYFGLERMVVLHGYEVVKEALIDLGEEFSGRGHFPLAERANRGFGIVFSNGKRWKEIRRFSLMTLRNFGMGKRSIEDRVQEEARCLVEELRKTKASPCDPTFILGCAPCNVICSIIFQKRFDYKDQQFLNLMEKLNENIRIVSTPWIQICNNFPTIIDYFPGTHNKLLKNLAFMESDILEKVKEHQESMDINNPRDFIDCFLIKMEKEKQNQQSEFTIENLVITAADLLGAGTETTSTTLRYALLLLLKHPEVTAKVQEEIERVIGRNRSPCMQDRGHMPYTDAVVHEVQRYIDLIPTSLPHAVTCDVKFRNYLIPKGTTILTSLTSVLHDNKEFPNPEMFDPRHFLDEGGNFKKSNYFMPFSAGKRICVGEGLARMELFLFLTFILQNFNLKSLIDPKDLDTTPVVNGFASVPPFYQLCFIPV

[8] = Cardiotoxicity assessed as proarrhythmic potency in rabbit Purkinje fibers; type: toxicity, tissue-based, Oryctolagus cuniculus, Purkinje fiber
[9] = Drug metabolism in mouse liver microsomes at 5 uM after 15 mins; type: ADME, Microsome; settings: read-out: Drug metabolism
[10] = AUC (0 to infinity) in Sprague-Dawley rat at 10 mg/kg, po; type: ADME, organism-based; set-up: time infinity, dose 10 mg/kg, route oral; settings: plasma
[11] = Cmax in dog rat at 1 mg/kg, iv or […], po; type: ADME, organism-based, Canis lupus familiaris; settings: in vivo
MDR1 [12] = test: Apparent permeability from apical to basolateral side in MDR1 expressing pig LLC-PK1 cells; type: ADME, cell-based, Sus scrofa
[13] = Protein binding in human plasma; type: ADME, cell-free; settings: read-out: PPB (converted)
[14] = Volume of distribution at steady state in Sprague-Dawley rat at […], iv or 10 mg/kg, po; type: ADME, organism-based; settings: in vivo, read-out: Vdss
Cytochrome P450 2C9 = Cytochrome P450 2C9 (Homo sapiens, UniProt P11712); test: Inhibition of CYP2C9; type: ADME
Sequence of Cytochrome P450 2C9 (P11712 whole entry, the tested form may be a part): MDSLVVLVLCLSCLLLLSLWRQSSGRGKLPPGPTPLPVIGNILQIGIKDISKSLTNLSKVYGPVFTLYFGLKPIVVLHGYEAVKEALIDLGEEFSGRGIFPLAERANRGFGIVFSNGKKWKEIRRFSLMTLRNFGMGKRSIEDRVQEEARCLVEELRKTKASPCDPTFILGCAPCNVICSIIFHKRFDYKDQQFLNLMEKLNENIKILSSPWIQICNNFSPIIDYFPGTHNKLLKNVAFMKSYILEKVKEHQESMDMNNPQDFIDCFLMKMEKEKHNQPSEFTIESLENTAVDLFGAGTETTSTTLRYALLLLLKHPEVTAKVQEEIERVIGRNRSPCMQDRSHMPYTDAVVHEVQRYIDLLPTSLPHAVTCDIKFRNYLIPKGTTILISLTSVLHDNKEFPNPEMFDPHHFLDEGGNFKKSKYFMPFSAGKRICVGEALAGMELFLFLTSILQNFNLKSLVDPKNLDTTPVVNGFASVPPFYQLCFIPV

Rattus norvegicus [15] = test: Effect on sleep-wake stages in Sprague-Dawley rat sleep-wake EEG paradigm model assessed as induction of sleep fragmentation at 3 mg/kg, po; type: organism-based; set-up: dose 3 mg/kg, route oral; settings: in vivo
Method in brief: (§2)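 Male Sprague−Dawley rats (250−300 g) chronically implanted with EEG, EMG and EOG electrodes; n = 8 per group. A 20 h recording after oral saline was followed by a 20 h recording at the same circadian time after oral vehicle (20% CD + 2H2T) or compound (3 mg/kg), starting at 13:30 in the lights-on period. 2 s epochs scored into sleep−wake stages; REM onset latency and state transitions determined. Wilcoxon−Mann−Whitney tests against vehicle.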

MDR1 [16] = test: Apparent permeability from basolateral to apical side in MDR1 expressing pig LLC-PK1 cells; type: ADME, cell-based, Sus scrofa
[17] = Ratio of drug level in brain to plasma in Swiss mouse at 10 mg/kg, sc administered as single dose measured 1 hr post dose; type: ADME, organism-based; set-up: dose 10 mg/kg, route subcutaneous; settings: read-out: BPR
Method in brief: (§3)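 Swiss mice given a single 10 mg/kg sc dose at 1 mg/mL in 20% HP-β-CD + HCl solution, pH 4. Brain and plasma levels taken 1 h post dose. Values are geometric means of at least two runs.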

Rattus norvegicus [18] = test: Effect on sleep-wake stages in Sprague-Dawley rat sleep-wake EEG paradigm model at 3 mg/kg, po; type: ADME, organism-based; set-up: dose 3 mg/kg, route oral; settings: in vivo; method in brief: as §2
[19] = Half life in Sprague-Dawley rat at […], iv; type: ADME, organism-based; set-up: dose 2.5 mg/kg, route intravenous; settings: in vivo
Rattus norvegicus [20] = test: Prolongation of REM sleep onset latency in Sprague-Dawley rat sleep-wake EEG paradigm model at 3 mg/kg, po; type: functional, organism-based; set-up: dose 3 mg/kg; method in brief: as §2
Cytochrome P450 1A2 = biological target: T1, Cytochrome P450 1A2 (Homo sapiens, UniProt P05177); test: Inhibition of CYP1A2; type: ADME
T1 sequence (P05177 whole entry): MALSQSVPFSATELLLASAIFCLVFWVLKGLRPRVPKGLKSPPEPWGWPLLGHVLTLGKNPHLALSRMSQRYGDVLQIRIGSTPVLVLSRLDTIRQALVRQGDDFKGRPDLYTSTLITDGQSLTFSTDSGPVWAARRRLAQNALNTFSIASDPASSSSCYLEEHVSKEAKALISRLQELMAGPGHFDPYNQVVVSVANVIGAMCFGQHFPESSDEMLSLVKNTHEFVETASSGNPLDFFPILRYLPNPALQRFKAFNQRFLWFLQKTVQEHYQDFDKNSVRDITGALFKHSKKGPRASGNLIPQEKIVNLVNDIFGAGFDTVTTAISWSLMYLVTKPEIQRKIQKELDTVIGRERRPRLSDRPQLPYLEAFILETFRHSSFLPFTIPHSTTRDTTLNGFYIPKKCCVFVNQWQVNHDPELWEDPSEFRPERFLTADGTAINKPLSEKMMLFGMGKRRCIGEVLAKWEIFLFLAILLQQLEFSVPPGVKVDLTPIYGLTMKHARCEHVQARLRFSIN

[21] = Drug metabolism in human liver microsomes at 5 uM after 15 mins; type: ADME, Microsome; settings: read-out: Drug metabolism
Method in brief: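 Compound at 5 μM incubated 15 min with human liver microsomes; read-out is % of compound metabolized. Values are the mean of at least two experiments.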

TK6 [22] = test: Genotoxicity in human TK6 cells in absence of rat liver S9 fraction up to 150 ug/ml; type: toxicity, cell-based; method in brief: as §1
[23] = Protein binding in rat plasma; type: ADME, cell-free; settings: read-out: PPB (converted)
Rattus norvegicus [24] = test: Inhibition of REM sleep state in po dosed Sprague-Dawley rat sleep-wake EEG paradigm model; type: functional; settings: read-out: MED
[25] = Volume of distribution at steady state in dog rat at 1 mg/kg, iv or […], po; type: ADME, organism-based, Canis lupus familiaris; settings: in vivo, read-out: Vdss
[26] = Clearance in Sprague-Dawley rat at […], iv; type: ADME, organism-based; set-up: dose 2.5 mg/kg, route intravenous; settings: in vivo
[27] = Cmax in Sprague-Dawley rat at […], iv or 10 mg/kg, po; type: ADME, organism-based; settings: in vivo
[28] = Lipophilicity, log P of the compound at pH 7; settings: buffer
Rattus norvegicus [29] = test: Inhibition of REM sleep state in Sprague-Dawley rat sleep-wake EEG paradigm model at 3 mg/kg, po; type: functional, organism-based; set-up: dose 3 mg/kg; method in brief: as §2
Cytochrome P450 3A4 = Cytochrome P450 3A4 (Homo sapiens, UniProt P08684); test: Inhibition of CYP3A4; type: ADME
Sequence of Cytochrome P450 3A4 (P08684 whole entry): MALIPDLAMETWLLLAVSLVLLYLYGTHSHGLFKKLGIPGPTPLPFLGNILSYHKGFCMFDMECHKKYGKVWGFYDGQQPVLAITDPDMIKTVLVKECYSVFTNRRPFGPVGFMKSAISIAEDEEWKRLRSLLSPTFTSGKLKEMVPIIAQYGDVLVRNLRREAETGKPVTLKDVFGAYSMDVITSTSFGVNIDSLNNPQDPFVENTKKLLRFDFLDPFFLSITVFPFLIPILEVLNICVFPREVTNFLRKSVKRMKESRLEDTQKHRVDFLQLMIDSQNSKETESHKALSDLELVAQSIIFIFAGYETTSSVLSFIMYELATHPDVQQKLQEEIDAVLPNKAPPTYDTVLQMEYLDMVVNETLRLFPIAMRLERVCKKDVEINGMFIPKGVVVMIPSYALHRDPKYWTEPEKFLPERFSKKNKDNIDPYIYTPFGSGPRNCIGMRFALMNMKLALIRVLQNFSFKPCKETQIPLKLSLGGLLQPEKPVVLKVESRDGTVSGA

[30] = AUC (0 to infinity) in dog rat at 1 mg/kg, iv or […], po; type: ADME, organism-based, Canis lupus familiaris; settings: plasma
Salmonella typhimurium = test: Mutagenicity in Salmonella typhimurium TA98 up to […]; type: toxicity, organism-based; settings: salmonella enterica subsp. enterica serovar typhimurium
Cavia porcellus = test: Cardiotoxicity in anesthetized guinea pig assessed as proarrhythmic potency; type: toxicity, organism-based; settings: in vivo
[31] = Half life in dog rat at 1 mg/kg, iv or […], po; type: ADME, organism-based, Canis lupus familiaris; settings: in vivo
[32] = Drug level in Swiss mouse brain at 10 mg/kg, sc administered as single dose measured 1 hr post dose; type: ADME, organism-based; set-up: dose 10 mg/kg, route subcutaneous; settings: read-out: Drug uptake; method in brief: as §3
Mus musculus [33] = test: Antipsychotic activity in subcutaneously dosed NMRI mouse assessed as reversal of PCP-induced hyperlocomotion; type: functional
Method in brief: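 Nonhabituated mice given vehicle or test compound sc, then immediately challenged with PCP (5.0 mg/kg, sc) or vehicle and placed singly in open fields for 30 min. Distance travelled measured by video tracking. Responder criterion: total distance < 5500 counts.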

Rattus norvegicus [34] = test: Inhibition of REM sleep state in Sprague-Dawley rat sleep-wake EEG paradigm model assessed as efficacy free concentration at 3 mg/kg, po; type: functional
[35] = Plasma concentration in Swiss mouse at 10 mg/kg, sc administered as single dose measured 1 hr post dose; type: ADME, organism-based; set-up: dose 10 mg/kg, route subcutaneous; method in brief: as §3
Canis familiaris = test: Cardiotoxicity in anesthetized dog assessed as proarrhythmic potency; type: toxicity, organism-based, Canis lupus familiaris; settings: in vivo
[36] = Tmax in Sprague-Dawley rat at […], iv or 10 mg/kg, po; type: ADME, organism-based; settings: in vivo

Sequence of Cytochrome P450 2D6 (P10635 whole entry): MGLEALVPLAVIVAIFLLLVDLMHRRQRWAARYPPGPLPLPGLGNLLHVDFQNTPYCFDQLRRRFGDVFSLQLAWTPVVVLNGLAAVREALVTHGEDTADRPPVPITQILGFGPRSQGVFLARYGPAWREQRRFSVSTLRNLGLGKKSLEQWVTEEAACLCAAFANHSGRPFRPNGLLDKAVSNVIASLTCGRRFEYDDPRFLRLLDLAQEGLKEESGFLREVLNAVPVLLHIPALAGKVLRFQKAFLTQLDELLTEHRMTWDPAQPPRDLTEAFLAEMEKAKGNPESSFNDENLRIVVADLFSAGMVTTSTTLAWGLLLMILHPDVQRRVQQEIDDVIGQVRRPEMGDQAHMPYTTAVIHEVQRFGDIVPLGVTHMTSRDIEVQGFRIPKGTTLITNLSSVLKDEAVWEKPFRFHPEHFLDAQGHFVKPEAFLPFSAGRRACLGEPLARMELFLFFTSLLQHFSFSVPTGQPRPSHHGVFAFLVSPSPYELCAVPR

clearance [1]: 29 mL/min/kg
IC50 (Cytochrome P450 2D6): > 30 µM
bioavailability [2]: 18%
bioavailability [5]: 36%
pKa [6]: 4.1
Tmax [7]: 30 min
IC50 (Cytochrome P450 2C19): 20 µM
metabolised at […], 5 µM [9]: 25%
AUC(0-inf) [10]: 1800 ng·h/mL
Cmax [11]: 218 ng/mL
Papp A→B (MDR1 [12]): 12 ×10⁻⁶ cm/s
fraction unbound [13]: 0.0018
Vd [14]: 1.4 L/kg
IC50 (Cytochrome P450 2C9): 11 µM
Papp B→A (MDR1 [16]): 6 ×10⁻⁶ cm/s
Kp at 1 h [17]: 1.4
half-life [19]: 162 min
IC50 (Cytochrome P450 1A2): > 30 µM
metabolised at […], 5 µM [21]: 23%
fraction unbound [23]: 0.0035
Vd [25]: 1.3 L/kg
clearance [26]: 35 mL/min/kg
Cmax [27]: 482 ng/mL
logD [28]: 4.4
IC50 (Cytochrome P450 3A4): > 30 µM
AUC(0-inf) [30]: 531 ng·h/mL
half-life [31]: 48 min
concentration at 1 h [32]: 849 ng/mL
concentration at 1 h [35]: 671 ng/mL
Tmax [36]: 30 min
SMILES: FC(F)(F)c1c(N2CCC(c3ccccc3)CC2)ccn2c(CC3CC3)nnc12
INH (Mus musculus [3]): 2.6 ng/mL
Activity (TK6 [4]): Non-toxic
NOAEL [8]: 0.075 µM
Activity (Rattus norvegicus [15]): Non-toxic
Activity (Rattus norvegicus [18]): Non-toxic
Activity (Rattus norvegicus [20]): Active
Activity (TK6 [22]): Non-toxic
minimal effective dose (Rattus norvegicus [24]): 3 mg/kg
inhibition (Rattus norvegicus [29]): Active
Activity (Salmonella typhimurium): Non-toxic
NOAEL (Cavia porcellus): 9000 ng/mL
Activity (Mus musculus [33]): Dose-dependent effect
ED50 (Mus musculus [33]; sc): 5.4 mg/kg
INH (Rattus norvegicus [34]): 0.14 ng/mL
NOAEL (Canis familiaris): 6625 ng/mL
